Shown are actives, neighbours in structure and some others; about 2.6% of the full set was active somewhere.
NR2E3 ag-1 = NR2E3 agonists in two-hybrid cells, primary screen, cell-based, luminescence, CHO-S, Gal4-NCOR/VP16-NR2E3 | luciferase | 0.35% of 360,000 active | inhibition of corepressor binding, % at 3.98 µM | Photoreceptor-specific nuclear receptor (Homo sapiens), Q9Y5X4 | AID 602229, 2012;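 active means inhibition above the mean of all tested compounds plus 3 SD, cut at about 70% in these data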;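 further: 0% = DMSO with NR2E3 transfected cells and 100% = cells lacking NR2E3 construct; higher means lower luciferase signal from less NR2E3 corepressor binding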
Target sequence (Q9Y5X4 whole entry, looked up, the tested form may be a part): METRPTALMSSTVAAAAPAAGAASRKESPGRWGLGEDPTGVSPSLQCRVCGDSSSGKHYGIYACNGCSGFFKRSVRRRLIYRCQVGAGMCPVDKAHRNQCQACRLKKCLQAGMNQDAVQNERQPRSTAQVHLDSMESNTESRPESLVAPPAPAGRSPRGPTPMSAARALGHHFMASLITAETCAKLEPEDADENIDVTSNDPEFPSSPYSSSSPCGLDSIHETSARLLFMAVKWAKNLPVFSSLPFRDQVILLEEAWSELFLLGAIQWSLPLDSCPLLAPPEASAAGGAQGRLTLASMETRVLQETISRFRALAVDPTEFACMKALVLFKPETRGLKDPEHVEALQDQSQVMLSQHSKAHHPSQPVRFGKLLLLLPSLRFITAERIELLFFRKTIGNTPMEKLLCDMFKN
PG9 binder = binders of HIV-1 gp120 antibody PG9, primary screen, biochemical, TR-FRET; HIV-1 gp120 / PG9 antibody interaction; TR-FRET gp120-PG9 antibody binding; inhibition, % at 6.7 µM; 0.43% of 360,000 active; AID 624416, 2012; in the data active means inhibition above about 8.5%
NR2E3 ag-2 = inhibitors of NR2E3-RetCOR corepressor binding, primary screen, NR2E3 agonist project, biochemical, TR-FRET, GST-NR2E3, biotin-RetCOR. Photoreceptor-specific nuclear receptor (Homo sapiens), Q9Y5X4. 1536-well. inhibition of corepressor binding, % at 4.78 µM. 0.12% of 320,000 active;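 active means percent inhibition above the cutoff of mean plus 3 SD of all tested compounds, set per screening campaign, cut at about 20% in these data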;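 further: 0% = DMSO wells and 100% = biotin wells as full block of FRET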
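Material – GST-tagged NR2E3 plus biotinylated RetCOR corepressor · Quantity – NR2E3 fusion 1.35 nM · Times – 5 h incubation at 4 °C · Medium – pH 7.5 Tris-based buffer · Technique – TR-FRET, Eu(K)-anti-GST donor, streptavidin-D2 acceptor, ex 340, em 617/671 nm · Benchmarks – high control biotin, low control 0.6% DMSO · Format – 1536-well plates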
NR1D1 modulator = modulators of Rev-erb alpha DNA binding, primary screen, biochemical, FITC-DNA, fluorescence polarization, uHTS | Rev-erbα–FITC-DNA binding, 90 min | Nuclear receptor subfamily 1 group D member 1 (Homo sapiens), P20393 | 0.79% of 370,000 active | activity, % at 10 µM | AID 1259318, 2017;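 active means activity above about 14%, limit read from the data; passing the limit was not always enough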;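 further: 0% = DMSO wells with 35 nM protein and 100% = DMSO wells with 750 nM protein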
rCAG binder = binders of r(CAG) RNA repeats, primary screen, biochemical, fluorescence. r(CAG) RNA repeat, TO-PRO-1 dye displacement fluorescence. inhibition, % at 3 µM. 1.3% of 370,000 active. AID 651821, 2012;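 active means inhibition above the plate cutoff, the mean of all test compounds on that plate plus 3 SD, cut at about 35% in these data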;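 further: 0% = DMSO alone and 100% = 100 µM mitoxantrone as full dye displacement; higher means more dye released from RNA so lower well fluorescence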
rCAG bind conf = small molecules binding CAG repeat RNA – biochemical, fluorescence, confirmation. inhibition, % at 3 µM. 70% of 4,300 active. r(CAG) RNA repeat, TO-PRO-1 dye displacement fluorescence. shares compounds with rCAG binder;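 active means inhibition above a per-plate cutoff, the mean inhibition of sample wells plus 3 SD, cut at about 35% in these data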;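 further: loss of TO-PRO-1 fluorescence as compound displaces dye from 1x1 AA loop RNA; 0% = DMSO only wells and 100% = 100 µM mitoxantrone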
DNA CAG counter = displacement of TO-PRO-1 from CAG DNA duplex, counter-screen for rCAG RNA repeat binder project, biochemical, fluorescence, TO-PRO-1 dye, d(CAG) DNA oligo. shares compounds with rCAG binder. inhibition, % at 3 µM. d(CAG) DNA oligo TO-PRO-1 dye displacement. 94% of 4,300 active;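 active means inhibition above its plate's cutoff, the mean test-well inhibition plus 3 SD, cut at about 4.8% in these data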;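 further: 0% = DNA dye mix with DMSO and 100% = 100 µM mitoxantrone; hits displace the dye from DNA and so lower well fluorescence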
Numbers without * were called inactive; nt = not tested or not shown.

SMILES	NR2E3 ag-1	PG9 binder	NR2E3 ag-2	NR1D1 modulator	rCAG binder	rCAG bind conf	DNA CAG counter
O=C(c1cccc(S(=O)(=O)Nc2ccccc2Cl)c1)N1CCN(c2ccccc2O)CC1	-11.6	-2.1	-0.3	-4.1	41.2*	31.3	9.3*
C[C@@H]1CN([C@@H](C)CO)C(=O)CCCn2cc(nn2)CO[C@H]1CN(C)C(=O)c1ccncc1	nt	1.2	nt	5.0	1.0	nt	nt
O=C(CSc1nc2cc(C(=O)O)ccc2c(=O)n1-c1ccc(F)cc1)Nc1ccc(F)c(F)c1F	5.1	-0.2	-1.4	-0.7	38.6*	15.1	3.1
CCCCN(Cc1ccccc1)S(=O)(=O)c1ccc2[nH]c(=O)oc2c1	-23.1	1.5	1.4	3.8	39.5*	29.0	8.0*
Cc1cc(C)cc(N(CC(=O)Nc2ccc(Br)cc2)S(=O)(=O)c2c(C)[nH]c(=O)[nH]c2=O)c1	-7.7	-1.1	-2.5	-1.5	51.1*	42.4*	9.2*
Cc1ccc(CNc2nc(NC(C)C)nc3ccsc23)c(C)c1	-25.7	2.1	nt	-3.3	-0.3	nt	nt
O=C(O)c1cccc(NC(=O)c2cc(NC(=O)c3ccccc3)cc(NC(=O)c3ccccc3)c2)c1	-13.2	0.8	4.7	-4.8	66.5*	60.2*	24.2*
CC1(C)CCC(C)(C)c2cc(NC(=O)c3ccc(C(=O)O)cc3)ccc21	nt	nt	nt	-1.9	53.4*	36.3*	7.5*
COc1ccc(C(=O)NNC(=O)C2=NN(c3ccccc3)C(=O)CC2)cc1	0.8	1.5	2.1	-1.4	-0.8	nt	nt
COCCNC(=O)C1CCCN(C(=O)c2nc(C)oc2C)CC1 (stereo not given)	-20.0	-1.4	nt	1.2	1.9	nt	nt
Cc1c(CCCC(=O)O)sc(N)c1C(=O)c1cccc(C(F)(F)F)c1	24.4	1.8	0.8	2.9	46.8*	26.7	5.0*
CN(c1ccc(Cl)cc1)S(=O)(=O)c1nnc(NC(=O)c2ccco2)s1	8.2	0.0	0.9	-0.2	38.7*	27.1	7.4*
COCc1cc(N2CCN(C(=O)OC(C)(C)C)C[C@@H]2C)ccc1Br	nt	-2.2	nt	-5.9	-0.7	nt	nt
COC(=O)[C@]12C[C@H](CC(=O)NCc3ccc(C)o3)C(=O)N(Cc3ccc(Cl)cc3Cl)C1=C[C@H](COCc1ccccc1)O[C@@H]2C	nt	nt	nt	1.5	8.0	nt	nt
O=c1[nH]c2ccc(S(=O)(=O)N3CCC(Cc4ccccc4)CC3)cc2o1	-0.1	0.5	-0.1	-5.8	47.8*	46.0*	14.2*
CC(C)(C)c1ccc(C(=O)N/C(=C\c2ccco2)C(=O)Nc2ccccc2C(=O)O)cc1	-58.2	-1.1	2.1	0.9	62.3*	67.6*	29.0*
Cc1ccc(NC(=O)N2CC(C)OC(C)C2)cc1[N+](=O)[O-] (stereo not given)	nt	0.0	nt	-8.6	4.4	nt	nt
CCOC(=O)c1c(C)[nH]c(C(=O)OCC(=O)N2CCN(S(=O)(=O)c3ccc(C)cc3C)CC2)c1C	-25.8	2.1	-2.5	2.6	6.9	nt	nt
COCC(=O)N1CCN(C(=O)C(=O)c2cccc(C(F)(F)F)c2)CC1	nt	0.5	nt	3.6	-1.8	nt	nt
CC(C)(C)S(=O)N1Cc2cc(CO)cc(-c3ccccc3)c2[C@@H]1CCO (stereo not given in full)	-20.6	-2.3	nt	-2.6	4.9	nt	nt
O=C1CC(O)C(Cc2ccccc2)N1 (stereo not given)	nt	1.6	nt	-6.9	1.6	nt	nt
Cc1cccc(C)c1N1C(=O)c2ccccc2NC(=O)C1C(=O)Nc1ccc2c(c1)OCCO2 (stereo not given)	nt	-6.9	nt	7.4	5.1	nt	nt
Cc1ccc(C)c(OC(C)C(=O)Nc2ccc(S(=O)(=O)Nc3nccs3)cc2)c1 (stereo not given)	-16.6	-0.4	2.8	1.8	54.9*	48.1*	18.4*
CC(=O)Nc1nnc(SCC(=O)NC2CC2)s1	-11.4	-0.6	4.3	-2.2	0.1	nt	nt
CC(C)[C@H](NC(=O)c1ccc(Cl)cc1Cl)C(=O)N1CCC[C@H]1C(=O)NCCc1ccccc1Cl	nt	-1.0	nt	6.2	-1.6	nt	nt
